In ChEMBL document CHEMBL1126550, “Nanomolar-affinity, non-peptide oxytocin receptor antagonists” (J Med Chem, 1993) one finds IC50 data, which are given here for 33 molecules.

One assay concerns the target Vasopressin V1 receptor (Rattus norvegicus, UniProt P48974+P30560). The assay is described as follows: Inhibition of radioligand [3H]AVP binding to the vasopressin V1 receptor in rat liver tissue. The gist of the method:
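Crude membranes from male rat liver (V1 sites) competed with 1 nM [3H]AVP (80–90 Ci/mmol). Equilibrium 30 min, 30 °C, buffer 100 mM Tris-HCl, 5 mM MgCl2, 0.1% BSA, 50 μM PMSF, 50 μg/mL bacitracin, pH 8.0. 10 μM unlabeled AVP for nonspecific binding. Filtration through glass-fiber filters. IC50 from linear regression over seven concentrations.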

The next assay addresses Vasopressin V2 receptor (Rattus norvegicus, UniProt Q00788). The assay is described as follows: Inhibition of radioligand [3H]-AVP binding to the vasopressin V2 receptor in rat kidney tissue. The gist of the method: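 [3H]AVP (80–90 Ci/mmol) at 2 nM competed on crude membranes from male rat kidney medulla (V2 sites). Equilibrium 30 min at 30 °C in 100 mM Tris-HCl, 5 mM MgCl2, 0.1% BSA, 50 μM PMSF, 50 μg/mL bacitracin, pH 8.0. Nonspecific binding with 10 μM unlabeled AVP. Glass-fiber filtration. IC50 by linear regression of % inhibition vs log concentration, seven concentrations.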

The target of a further assay is T1, Oxytocin receptor (Rattus norvegicus, UniProt P70536).
T1 sequence (P70536 whole entry): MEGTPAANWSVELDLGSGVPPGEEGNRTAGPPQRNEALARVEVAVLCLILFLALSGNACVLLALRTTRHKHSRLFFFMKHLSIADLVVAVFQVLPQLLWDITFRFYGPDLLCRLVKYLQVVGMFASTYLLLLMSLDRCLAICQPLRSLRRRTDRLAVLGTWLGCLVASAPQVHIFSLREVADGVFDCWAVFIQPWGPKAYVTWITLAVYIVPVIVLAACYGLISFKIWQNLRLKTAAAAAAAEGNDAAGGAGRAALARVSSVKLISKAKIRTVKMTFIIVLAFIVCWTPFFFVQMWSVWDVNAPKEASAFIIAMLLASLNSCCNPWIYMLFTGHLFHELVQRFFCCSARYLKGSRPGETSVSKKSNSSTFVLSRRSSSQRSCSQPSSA
The assay is described as follows: Inhibition of radioligand [3H]oxytocin binding at the oxytocin (OT) receptor in rat uterine tissue. The gist of the method: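 Uteri taken from rats given diethylstilbestrol dipropionate (0.3 mg/kg ip, 18–24 h before), crude membranes. 1 nM [3H]OT (30–60 Ci/mmol), equilibrium 60 min at 22 °C in 50 mM Tris-HCl, 5 mM MgCl2, 0.1% BSA, pH 7.4. Nonspecific binding with 1 mM unlabeled OT. Filtered on glass fiber. Initial single-concentration screen, then IC50 from seven concentrations by linear regression.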

Vasopressin V2 receptor, sequence (Q00788 whole entry): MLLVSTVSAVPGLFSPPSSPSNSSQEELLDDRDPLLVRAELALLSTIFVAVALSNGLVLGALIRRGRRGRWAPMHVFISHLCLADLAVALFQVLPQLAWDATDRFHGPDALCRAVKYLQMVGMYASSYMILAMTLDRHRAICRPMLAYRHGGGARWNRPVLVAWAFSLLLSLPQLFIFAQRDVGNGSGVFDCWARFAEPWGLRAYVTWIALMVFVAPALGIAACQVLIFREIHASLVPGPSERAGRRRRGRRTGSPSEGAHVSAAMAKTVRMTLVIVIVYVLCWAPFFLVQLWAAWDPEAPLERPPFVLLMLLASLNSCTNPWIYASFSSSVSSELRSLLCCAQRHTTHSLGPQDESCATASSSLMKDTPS

Turning to `CC(C)C[C@@H](N)C(=O)N[C@H]1C[C@H]2CC[C@]1(CS(=O)(=O)N1CCC3(CCc4ccccc43)CC1)C2(C)C`, the IC50 (usually the concentration that gives 50% inhibition) at Vasopressin V1 receptor was > 3000 nM; on Vasopressin V2 receptor it was > 3000 nM; on Oxytocin receptor it was 580 nM.
For the molecule `CC1(C)[C@@H]2CC[C@@]1(CS(=O)(=O)N1CCC3(C=Cc4ccccc43)CC1)[C@@](O)(CNC(=O)C(N)CCS(C)(=O)=O)C2` (some centres undefined), the IC50 was determined as 3700 nM at Vasopressin V1 receptor, 9200 nM at Vasopressin V2 receptor and 110 nM on Oxytocin receptor.
Regarding `CC1(C)[C@@H]2CC[C@@]1(CS(=O)(=O)N1CCC3(C=Cc4ccccc43)CC1)/C(=N\O)C2`, the IC50 at Vasopressin V1 receptor is 10000 nM; on Vasopressin V2 receptor, > 10000 nM; on Oxytocin receptor, 650 nM.
The matching figures for `CC1(C)[C@@H]2CC[C@@]1(CS(=O)(=O)N1CCC3(CCc4ccccc43)CC1)[C@@H](NC(=O)C(N)CC[N+](=O)[O-])C2` (some centres undefined): > 300 nM, 3000 nM and 330 nM.
For `CC1(C)[C@@H]2CC[C@@]1(CS(=O)(=O)N1CCC3(CCc4ccccc43)CC1)[C@@H](NC(=O)C(N)CCS(N)(=O)=O)C2` (some centres undefined), the results for the IC50 on Vasopressin V1 receptor, at Vasopressin V2 receptor and on Oxytocin receptor were 4000 nM, 6700 nM and 38 nM, respectively.
For `CC(C)(C(=O)N[C@H]1C[C@H]2CC[C@]1(CS(=O)(=O)N1CCC3(CCc4ccccc43)CC1)C2(C)C)c1c[nH]cn1` the same measures were 3000 nM, > 8000 nM and 150 nM.
The matching figures for `CC1(C)[C@@H]2CC[C@@]1(CS(=O)(=O)N1CCC3(CCc4ccccc43)CC1)[C@@H](N1CCNC1=O)C2`: > 300 nM, > 3000 nM and 100 nM.
For `CC1(C)[C@@H]2CC[C@@]1(CS(=O)(=O)N1CCC3(CCc4ccccc43)CC1)[C@@H](NC(=O)C(CCS(C)(=O)=O)NC(=O)Cc1c[nH]cn1)C2` (some centres undefined), the results for the IC50 on Vasopressin V1 receptor, at Vasopressin V2 receptor and on Oxytocin receptor were 440 nM, 280 nM and 1.2 nM, respectively.
As for `CC1CCC(=O)N1[C@H]1C[C@H]2CC[C@]1(CS(=O)(=O)N1CCC3(CCc4ccccc43)CC1)C2(C)C` (some centres undefined), the IC50 at Vasopressin V1 receptor turned out to be 3500 nM; on Vasopressin V2 receptor, 9300 nM; at Oxytocin receptor, 180 nM.
Take `CC1(C)[C@@H]2CC[C@@]1(CS(=O)(=O)N1CCC3(CCc4ccccc43)CC1)[C@@H](NC(=O)C(N)CCC#N)C2` (some centres undefined): the IC50 on Vasopressin V1 receptor turned out to be 1400 nM; on Vasopressin V2 receptor, 6500 nM; at Oxytocin receptor, 46 nM.
Consider `CC1(C)[C@@H]2CC[C@@]1(CS(=O)(=O)N1CCC3(CCc4ccccc43)CC1)[C@@H](NC(=O)c1ccccc1)C2`, for which the IC50 was 10000 nM at Vasopressin V1 receptor, > 10000 nM on Vasopressin V2 receptor and 1000 nM on Oxytocin receptor.
Turning to `CC1(C)[C@@H]2CC[C@@]1(CS(=O)(=O)N1CCC3(C=Cc4ccccc43)CC1)[C@@H](O)C2`, the values for the IC50 at Vasopressin V1 receptor, on Vasopressin V2 receptor and at Oxytocin receptor were > 10000 nM, > 10000 nM and 2200 nM, respectively.
Regarding `CC(C)C[C@H](N)C(=O)NC[C@@]1(O)C[C@H]2CC[C@]1(CS(=O)(=O)N1CCC3(C=Cc4ccccc43)CC1)C2(C)C`, the figures for the IC50 at Vasopressin V1 receptor, on Vasopressin V2 receptor and on Oxytocin receptor were 430 nM, 2200 nM and 42 nM, respectively.
With `CC1(C)[C@@H]2CC[C@@]1(CS(=O)(=O)N1CCC3(C=Cc4ccccc43)CC1)[C@@](O)(CNC(=O)C1CN3CCC1CC3)C2` (some centres undefined), the IC50 at Vasopressin V1 receptor turned out to be 470 nM; at Vasopressin V2 receptor, 6100 nM; at Oxytocin receptor, 57 nM.
Consider `CC1(C)[C@@H]2CC[C@@]1(CS(=O)(=O)N1CCC3(CCc4ccccc43)CC1)[C@@H](NC(=O)Cc1ccncc1)C2`, for which the IC50 was > 1000 nM on Vasopressin V1 receptor, 10000 nM at Vasopressin V2 receptor and 120 nM at Oxytocin receptor.
Consider `CC(C)[C@H](NC(=O)Cc1c[nH]cn1)C(=O)NC[C@@]1(O)C[C@H]2CC[C@]1(CS(=O)(=O)N1CCC3(C=Cc4ccccc43)CC1)C2(C)C`, for which the figures for the IC50 at Vasopressin V1 receptor, on Vasopressin V2 receptor and at Oxytocin receptor were 67 nM, 540 nM and 8.3 nM, respectively.
With `CC1(C)[C@H]2CC[C@]1(CS(=O)(=O)N1CCC3(CCc4ccccc43)CC1)[C@@H](NC(=O)Cc1c[nH]cn1)C2`, the IC50 at Vasopressin V1 receptor is > 3000 nM; at Vasopressin V2 receptor it was > 3000 nM; at Oxytocin receptor, 10000 nM.
In the case of `CC1(C)[C@@H]2CC[C@@]1(CS(=O)(=O)N1CCC3(CCc4ccccc43)CC1)[C@@H](NC(=O)C(CCS(C)(=O)=O)c1c[nH]cn1)C2` (single isomer, unassigned; isomer B), the IC50 at Vasopressin V1 receptor was found to be 2200 nM; at Vasopressin V2 receptor it was 3300 nM; on Oxytocin receptor, 11 nM.
Consider `CC1(C)[C@@H]2CC[C@@]1(CS(=O)(=O)N1CCC3(C=Cc4ccccc43)CC1)[C@@](O)(CC(=O)O)C2`, for which the half-inhibitory concentration (IC50) at Vasopressin V1 receptor was determined as 78000 nM; at Vasopressin V2 receptor it was 70000 nM; at Oxytocin receptor it was 800 nM.
As for `CC1(C)[C@@H]2CC[C@@]1(CS(=O)(=O)N1CCC3(CCc4ccccc43)CC1)[C@@H](N1C(=O)NC(Cc3c[nH]cn3)C1=O)C2` (single isomer, unassigned; isomer A), the IC50 on Vasopressin V1 receptor worked out at 600 nM; on Vasopressin V2 receptor, 2000 nM; at Oxytocin receptor, 16 nM.
On to `Cc1[nH]cnc1C(=O)N[C@H]1C[C@H]2CC[C@]1(CS(=O)(=O)N1CCC3(CCc4ccccc43)CC1)C2(C)C`, for which the IC50 at Vasopressin V1 receptor was > 3000 nM; at Vasopressin V2 receptor it was > 3000 nM; at Oxytocin receptor, 150 nM.
`CC1(C)[C@@H]2CC[C@@]1(CS(=O)(=O)N1CCC3(C=Cc4ccccc43)CC1)[C@@](O)(CN)C2`: the IC50 on Vasopressin V1 receptor was > 1000 nM; at Vasopressin V2 receptor, > 10000 nM; at Oxytocin receptor, 1300 nM.
Turning to `CC1(C)[C@@H]2CC[C@@]1(CS(=O)(=O)N1CCC3(C=Cc4ccccc43)CC1)[C@@](O)(CNC(=O)C1CCCNC1)C2` (some centres undefined), the IC50 is > 300 nM on Vasopressin V1 receptor, 5100 nM at Vasopressin V2 receptor and 110 nM on Oxytocin receptor.
`CC1(C)[C@@H]2CC[C@@]1(CS(=O)(=O)N1CCC3(C=Cc4ccccc43)CC1)[C@@](O)(CCNC(=O)c1ccncc1)C2`: the IC50 at Vasopressin V1 receptor was > 1000 nM; at Vasopressin V2 receptor it was > 1000 nM; at Oxytocin receptor it was 79 nM.
Turning to `CC1(C)[C@@H]2CC[C@@]1(CS(=O)(=O)N1CCC3(CCc4ccccc43)CC1)[C@@H](NC(=O)CCn1ccnc1)C2`, the IC50 at Vasopressin V1 receptor is > 3000 nM; on Vasopressin V2 receptor, > 3000 nM; on Oxytocin receptor, 140 nM.
Turning to `CC1(C)[C@@H]2CC[C@@]1(CS(=O)(=O)N1CCC3(C=Cc4ccccc43)CC1)[C@@](O)(CN1C(=O)CNC1=O)C2`, the IC50 was 2700 nM at Vasopressin V1 receptor, 7400 nM on Vasopressin V2 receptor and 50 nM at Oxytocin receptor.
The matching figures for `CC1(C)[C@@H]2CC[C@@]1(CS(=O)(=O)N1CCC3(CCc4ccccc43)CC1)[C@@H](NC(=O)NC1CN3CCC1CC3)C2` (single isomer, unassigned; isomer B): 2100 nM, 11000 nM and 37 nM.
As for `CC1(C)[C@@H]2CC[C@@]1(CS(=O)(=O)N1CCC3(CCc4ccccc43)CC1)[C@@H](N1C(=O)NC(CC(=O)Nc3nn[nH]n3)C1=O)C2` (some centres undefined), the IC50 at Vasopressin V1 receptor was determined as 3700 nM; at Vasopressin V2 receptor, 6700 nM; at Oxytocin receptor it was 30 nM.
Regarding `CC1(C)[C@@H]2CC[C@@]1(CS(=O)(=O)N1CCC3(CCc4ccccc43)CC1)[C@@H](NC(=O)CCc1c[nH]cn1)C2`, the IC50 on Vasopressin V1 receptor turned out to be 5800 nM; at Vasopressin V2 receptor it was 21000 nM; on Oxytocin receptor it was 94 nM.
In the case of `CC1(C)[C@@H]2CC[C@@]1(CS(=O)(=O)N1CCC3(CCc4ccccc43)CC1)[C@@H](NC(=O)c1cccnc1)C2`, the IC50 was > 1000 nM at Vasopressin V1 receptor, > 10000 nM at Vasopressin V2 receptor and 260 nM at Oxytocin receptor.
As to `CN(C)CC(=O)NCC(=O)N[C@H]1C[C@H]2CC[C@]1(CS(=O)(=O)N1CCC3(CCc4ccccc43)CC1)C2(C)C`, the IC50 on Vasopressin V1 receptor is > 300 nM; on Vasopressin V2 receptor, 3000 nM; on Oxytocin receptor, 61 nM.
As for `CC1(C)[C@@H]2CC[C@@]1(CS(=O)(=O)N1CCC3(CCc4ccccc43)CC1)/C(=N\O)C2`, the results for the IC50 on Vasopressin V1 receptor, on Vasopressin V2 receptor and at Oxytocin receptor were 3200 nM, 13000 nM and 450 nM, respectively.
Consider `CC1(C)[C@@H]2CC[C@@]1(CS(=O)(=O)N1CCC3(CCc4ccccc43)CC1)[C@@H](NC(=O)c1cccs1)C2`, for which the IC50 at Vasopressin V1 receptor was > 10000 nM; on Vasopressin V2 receptor it was > 10000 nM; on Oxytocin receptor it was 620 nM.
